{"source": "ChEMBL document CHEMBL3297651", "about": "“Plumbagin downregulates Wnt signaling independent of p53 in human colorectal cancer cells” (J Nat Prod, 2014)", "key": {"SW480 [1]": {"tested_on": "SW480", "assay": "Cytotoxicity against human SW480 cells assessed as cell viability after 24 hrs by MTT assay", "type": "functional, cell-based", "procedure,_shortened": "(§1)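 Cells seeded at 5000/well in 96-well plates, adhered overnight, then exposed to compound for 24 or 48 h (0−20 μM for SW480/SW620; 0−30 μM for HCT116 p53+/+ and p53−/−). MTT (5 mg/mL) added for 3.5 h, formazan dissolved in DMSO, OD read at 570 nm with 655 nm reference. Means ± SE from three independent experiments; IC50 derived from viability curves.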"}, "SW480 [2]": {"tested_on": "SW480", "assay": "Cytotoxicity against human SW480 cells assessed as cell viability after 48 hrs by MTT assay", "type": "functional, cell-based", "procedure,_shortened": "as §1"}, "SW-620 [3]": {"tested_on": "SW-620", "assay": "Cytotoxicity against human SW620 cells assessed as cell viability after 24 hrs by MTT assay", "type": "functional, cell-based", "procedure,_shortened": "as §1"}, "SW-620 [4]": {"tested_on": "SW-620", "assay": "Cytotoxicity against human SW620 cells assessed as cell viability after 48 hrs by MTT assay", "type": "functional, cell-based", "procedure,_shortened": "as §1"}, "SW-620 [5]": {"tested_on": "SW-620", "assay": "Inhibition of proto-oncogene protein Wnt/beta-catenin in human SW620 cells assessed as downregulation of TCF/LEF promoter transcriptional activity after 24 hrs by TOPFlash luciferase reporter gene assay", "type": "cell-based", "procedure,_shortened": "(§2)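 3 × 10^4 cells/well transfected with TOPFlash or FOPFlash plus Renilla plasmids (200 ng) by lipofectin in serum- and antibiotic-free DMEM. After 6 h, compound added in complete DMEM for 24 h (SW620 1−3 μM; HCT116 lines 5 and 10 μM), DMSO control. Dual luciferase read by photon counting, firefly normalized to Renilla; means ± SE, three independent experiments, Student t-test.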"}, "SW-620 [6]": {"tested_on": "SW-620", "assay": "Inhibition of proto-oncogene protein Wnt/beta-catenin in human SW620 cells assessed as downregulation of mutant TCF/LEF promoter transcriptional activity at 1 to 3 uM after 24 hrs by FOPFlash luciferase reporter gene assay", "type": "cell-based", "procedure,_shortened": "as §2"}, "SW480 [7]": {"tested_on": "SW480", "assay": "Inhibition of proto-oncogene protein Wnt/beta-catenin in human SW480 cells assessed as downregulation of TCF/LEF promoter transcriptional activity after 24 hrs by TOPFlash luciferase reporter gene assay", "type": "cell-based"}, "SW480 [8]": {"tested_on": "SW480", "assay": "Inhibition of proto-oncogene protein Wnt/beta-catenin in human SW480 cells assessed as downregulation of mutant TCF/LEF promoter transcriptional activity at 1 to 3 uM after 24 hrs by FOPFlash luciferase reporter gene assay", "type": "cell-based"}, "SW-620 [9]": {"tested_on": "SW-620", "assay": "Inhibition of proto-oncogene protein Wnt in human SW620 cells assessed as downregulation of beta-catenin protein expression at 6 uM after 24 hrs by Western blot analysis", "type": "cell-based", "procedure,_shortened": "(§3)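 10^6 cells/well in six-well plates treated 24 h with compound (6 μM SW620; 10 μM HCT116 lines) or DMSO control. Lysed 1 h on ice in Tris/NaCl/Triton/deoxycholate buffer with phosphatase and protease inhibitors; 50−75 μg protein on 8−10% SDS-PAGE, PVDF, primary antibodies 1:1000 overnight 4 °C, HRP secondaries 1:10 000, chemiluminescence; β-actin loading control; three independent experiments.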"}, "SW-620 [10]": {"tested_on": "SW-620", "assay": "Inhibition of proto-oncogene protein Wnt in human SW620 cells assessed as downregulation of p300 protein expression at 6 uM after 24 hrs by Western blot analysis", "type": "cell-based", "procedure,_shortened": "as §3"}, "SW-620 [11]": {"tested_on": "SW-620", "assay": "Inhibition of proto-oncogene protein Wnt in human SW620 cells assessed as downregulation of TCF7L2 protein expression at 6 uM after 24 hrs by Western blot analysis", "type": "cell-based", "procedure,_shortened": "as §3"}, "SW-620 [12]": {"tested_on": "SW-620", "assay": "Inhibition of proto-oncogene protein Wnt in human SW620 cells assessed as downregulation of Bcl9l protein expression at 6 uM after 24 hrs by Western blot analysis", "type": "cell-based", "procedure,_shortened": "as §3"}, "SW480 [13]": {"tested_on": "SW480", "assay": "Inhibition of proto-oncogene protein Wnt in human SW480 cells assessed as downregulation of beta-catenin protein expression at 6 to 10 uM after 24 hrs by Western blot analysis", "type": "cell-based"}, "SW480 [14]": {"tested_on": "SW480", "assay": "Inhibition of proto-oncogene protein Wnt in human SW480 cells assessed as downregulation of p300 protein expression at 6 to 10 uM after 24 hrs by Western blot analysis", "type": "cell-based"}, "SW480 [15]": {"tested_on": "SW480", "assay": "Inhibition of proto-oncogene protein Wnt in human SW480 cells assessed as downregulation of TCF7L2 protein expression at 6 to 10 uM after 24 hrs by Western blot analysis", "type": "cell-based"}, "SW480 [16]": {"tested_on": "SW480", "assay": "Inhibition of proto-oncogene protein Wnt in human SW480 cells assessed as downregulation of Bcl9l protein expression at 6 to 10 uM after 24 hrs by Western blot analysis", "type": "cell-based"}, "SW-620 [17]": {"tested_on": "SW-620", "assay": "Inhibition of proto-oncogene protein Wnt/beta-catenin in human SW620 cells assessed as downregulation of c-Myc protein expression at 6 uM after 24 hrs by Western blot analysis relative to control", "type": "cell-based", "procedure,_shortened": "as §3"}, "SW-620 [18]": {"tested_on": "SW-620", "assay": "Inhibition of proto-oncogene protein Wnt/beta-catenin in human SW620 cells assessed as downregulation of cyclin D1 protein expression at 6 uM after 24 hrs by Western blot analysis relative to control", "type": "cell-based", "procedure,_shortened": "as §3"}, "SW-620 [19]": {"tested_on": "SW-620", "assay": "Inhibition of proto-oncogene protein Wnt/beta-catenin in human SW620 cells assessed as downregulation of vimentin protein expression at 6 uM after 24 hrs by Western blot analysis relative to control", "type": "cell-based", "procedure,_shortened": "as §3"}, "HCT-116 [20]": {"tested_on": "HCT-116", "assay": "Cytotoxicity against human HCT116 cells expressing p53 assessed as cell viability after 24 hrs by MTT assay", "type": "functional, cell-based", "settings": "HCT-116, 24 h", "procedure,_shortened": "as §1"}, "HCT-116 [21]": {"tested_on": "HCT-116", "assay": "Cytotoxicity against p53-deficient human HCT116 cells assessed as cell viability after 24 hrs by MTT assay", "type": "functional, cell-based", "settings": "HCT-116, 24 h", "procedure,_shortened": "as §1"}, "HCT-116 [22]": {"tested_on": "HCT-116", "assay": "Inhibition of proto-oncogene protein Wnt/beta-catenin in human HCT116 cells expressing p53 assessed as downregulation of TCF/LEF promoter transcriptional activity at 5 to 10 uM after 24 hrs by TOPFlash/FOPFlash luciferase reporter gene assay", "type": "cell-based", "procedure,_shortened": "as §2"}, "HCT-116 [23]": {"tested_on": "HCT-116", "assay": "Inhibition of proto-oncogene protein Wnt/beta-catenin in p53-deficient human HCT116 cells assessed as downregulation of TCF/LEF promoter transcriptional activity at 5 to 10 uM after 24 hrs by TOPFlash/FOPFlash luciferase reporter gene assay", "type": "cell-based", "procedure,_shortened": "as §2"}, "HCT-116 [24]": {"tested_on": "HCT-116", "assay": "Inhibition of proto-oncogene protein Wnt in human HCT116 cells expressing p53 assessed as downregulation of beta-catenin protein expression at 10 uM after 24 hrs by Western blot analysis relative to control", "type": "cell-based", "procedure,_shortened": "as §3"}, "HCT-116 [25]": {"tested_on": "HCT-116", "assay": "Inhibition of proto-oncogene protein Wnt in p53-deficient human HCT116 cells assessed as downregulation of beta-catenin protein expression at 10 uM after 24 hrs by Western blot analysis relative to control", "type": "cell-based", "procedure,_shortened": "as §3"}, "SW-620 [26]": {"tested_on": "SW-620", "assay": "Upregulation of HBP1 protein expression in human SW620 cells at 6 uM after 24 hrs by Western blot analysis relative to control", "type": "functional", "procedure,_shortened": "as §3"}, "HCT-116 [27]": {"tested_on": "HCT-116", "assay": "Upregulation of HBP1 protein expression in human HCT116 cells expressing p53 at 10 uM after 24 hrs by Western blot analysis", "type": "functional, cell-based", "procedure,_shortened": "as §3"}, "HCT-116 [28]": {"tested_on": "HCT-116", "assay": "Upregulation of HBP1 protein expression in p53-deficient human HCT116 cells at 10 uM after 24 hrs by Western blot analysis", "type": "functional, cell-based", "procedure,_shortened": "as §3"}}, "note": "pIC50: −log10 of the molar value. Active and inactive are the calls of the source. The rule behind the calls is not given here."}
{"smiles": "CC1=CC(=O)c2c(O)cccc2C1=O", "note": "[PLUMBAGIN]", "values": [{"measurement": "Activity", "setting": "SW480 [1]", "result": "Dose-dependent effect"}, {"measurement": "pIC50", "setting": "SW480 [1]; SW480, 24 h", "result": 4.92}, {"measurement": "Activity", "setting": "SW480 [2]", "result": "Dose-dependent effect"}, {"measurement": "pIC50", "setting": "SW480 [2]; SW480, 48 h", "result": 5.14}, {"measurement": "Activity", "setting": "SW-620 [3]", "result": "Dose-dependent effect"}, {"measurement": "pIC50", "setting": "SW-620 [3]; SW-620, 24 h", "result": 5.11}, {"measurement": "Activity", "setting": "SW-620 [4]", "result": "Dose-dependent effect"}, {"measurement": "pIC50", "setting": "SW-620 [4]; SW-620, 48 h", "result": 5.13}, {"measurement": "inhibition", "setting": "SW-620 [5]", "result": "Dose-dependent effect"}, {"measurement": "inhibition", "setting": "SW-620 [6]", "result": "inactive"}, {"measurement": "inhibition", "setting": "SW480 [7]", "result": "Dose-dependent effect"}, {"measurement": "inhibition", "setting": "SW480 [8]", "result": "inactive"}, {"measurement": "inhibition", "setting": "SW-620 [9]", "result": "Active"}, {"measurement": "inhibition", "setting": "SW-620 [10]", "result": "Active"}, {"measurement": "inhibition", "setting": "SW-620 [11]", "result": "Active"}, {"measurement": "inhibition", "setting": "SW-620 [12]", "result": "Active"}, {"measurement": "inhibition", "setting": "SW480 [13]", "result": "Active"}, {"measurement": "inhibition", "setting": "SW480 [14]", "result": "Active"}, {"measurement": "inhibition", "setting": "SW480 [15]", "result": "Active"}, {"measurement": "inhibition", "setting": "SW480 [16]", "result": "Active"}, {"measurement": "inhibition", "setting": "SW-620 [17]", "result": 50, "unit": "%"}, {"measurement": "inhibition", "setting": "SW-620 [18]", "result": 50, "unit": "%"}, {"measurement": "inhibition", "setting": "SW-620 [19]", "result": 50, "unit": "%"}, {"measurement": "pIC50", "setting": "HCT-116 [20]", "result": 4.70}, {"measurement": "pIC50", "setting": "HCT-116 [21]", "result": 4.70}, {"measurement": "inhibition", "setting": "HCT-116 [22]", "result": "Active"}, {"measurement": "inhibition", "setting": "HCT-116 [23]", "result": "Active"}, {"measurement": "inhibition", "setting": "HCT-116 [24]", "result": 33, "unit": "%"}, {"measurement": "inhibition", "setting": "HCT-116 [25]", "result": 20, "unit": "%"}, {"measurement": "fold change (FC)", "setting": "SW-620 [26]", "result": 1.68}, {"measurement": "Activity", "setting": "HCT-116 [27]", "result": "Active"}, {"measurement": "Activity", "setting": "HCT-116 [28]", "result": "Active"}]}
